Here are results for three compounds from ChEMBL document CHEMBL3817782, “Synthesis, Structural Elucidation, and Biological Evaluation of NSC12, an Orally Available Fibroblast Growth Factor (FGF) Ligand Trap for the Treatment of FGF-Dependent Lung Tumors” (J Med Chem, 2016).

For data set [1], the target named is T1, Fibroblast growth factor 2 (Homo sapiens, UniProt P09038). As to the kind of experiment: Inhibition of human recombinant FGF2 assessed as suppression of FGF2-stimulated FGFR1 phosphorylation in mouse LLC cells at 25 uM incubated for 20 mins by Western blot analysis. The class given is cell-based. The method in brief:
(§1)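 LLC cells stimulated with FGF2 (30 ng/mL) with or without compound in medium plus 3% DMSO for 20 min. Cells lysed in RIPA buffer with 1% Triton X-100, 0.2% Brij and 1 mM orthovanadate. Immunoblotted with anti-phospho-FGFR1, with β-actin as loading control.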
On the technique in general: A western blot detects proteins with antibodies after separation by electrophoresis.

In data set [2] the test system is Mus musculus. The data set is described as follows: Toxicity in C57BL/6 mouse xenografted with mouse LLC cells assessed as effect on body weight at 7.5 mg/kg administered as oral gavage for 7 days daily. The format is organism-based. The note with it: in vivo, 168 h. The method, boiled down:
(§2)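 Eight-week-old C57BL/6 mice given 5 × 10^5 LLC cells sc in the dorsolateral flank in PBS. Dosing started once tumors were palpable: 7.5 mg/kg or vehicle daily by gavage in DMSO/H2O (1:1). Tumors measured in two dimensions, volume taken as (D × d²)/2. At the end, tumors harvested, weighed and photographed. Body weight and clinical signs followed throughout.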

Data set [3] is described as follows: Dissociation constant, pKa of the compound in methanol-water mixture at 25 +/- 1 degC by potentiometric pH-metric method. The format is physicochemical. The method in brief: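 Potentiometric pH-metric titration in methanol–water mixtures from 40 to 10%. Aqueous pKa extrapolated. Titration curves fitted by nonlinear multiparametric analysis.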
Data set [4] in a line: Kinetic solubility in DMEM buffer/1% DMSO assessed as recovered drug level at 10 uM after 4 hrs by HPLC-MS/MS analysis. The class given is physicochemical. The note with it: DMEM buffer with 1% DMSO; read-out: Drug recovery. The method, boiled down: (§3)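 Fresh DMSO stocks added 1:100 to DMEM plus 0.4% FBS, giving nominal 10, 6 or 3 μM and 1% DMSO final. Stirred 4 h (250 rpm, rt), centrifuged, supernatant diluted 1:100 in MeCN with internal standard. Quantified by HPLC–MS/MS.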

In data set [5] the target is T1, Fibroblast growth factor 2. As to the kind of experiment: Binding affinity to human recombinant FGF2 treated for 4 mins measured after 10 mins by surface plasmon resonance spectroscopic analysis. The method in brief: (§4)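 Human recombinant FGF2 (20 μg/mL in 10 mM sodium acetate, pH 6.0) coupled to an EDC/NHS-activated CM5 chip, with an ethanolamine-blocked dextran reference cell. Compounds injected at 8–150 μM for 4 min (30 μL/min), then 10 min dissociation. Apparent Kd taken from dose-dependent binding. Samples in PBS with 3% DMSO.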
For orientation: SPR reads the build-up and loss of mass on a sensor chip optically.

The target of data set [6] is T1, Fibroblast growth factor 2. As to the kind of experiment: Inhibition of human recombinant FGF2 assessed as reduction in HSPG/FGF2/[…] interaction by measuring FGF2 mediated […]-CHO-flg-1A-luc cell to CHO-K1 cell adhesion incubated for 2 hrs by luciferase assay. The format is cell-based. The method, boiled down:
(§5)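 Wild-type CHO-K1 monolayers fixed in 3% glutaraldehyde for 2 h at 4 °C, quenched with 0.1 M glycine. A745-CHO-flg-1A-luc cells (50 000 cells/cm²) added in serum-free medium plus 10 mM EDTA, with or without 30 ng/mL FGF2, plus increasing compound concentrations in 3% DMSO. Incubated 2 h at 37 °C. Unattached cells washed off; bound-cell luciferase measured. Triplicates.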

A short description of data set [7]: Kinetic solubility in 3% DMSO solution in PBS at 44 to 100 uM stirred for 5 mins by HPLC-MS/MS analysis. The class given is physicochemical. The note with it: buffer. The method in brief: (§6)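 Fresh DMSO stocks diluted into PBS to nominal 100, 44, 29, 16 and 8.9 μM, 3% DMSO final. Stirred 5 min (250 rpm, rt), centrifuged to remove undissolved material. Supernatant diluted 1:100 in MeCN containing internal standard (100 nM) and quantified by HPLC–ESI-MS/MS.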

Data set [8] concerns Mus musculus. The data set is described as follows: Toxicity in C57BL/6 mouse xenografted with mouse LLC cells assessed as effect on clinical parameters at 7.5 mg/kg administered as oral gavage for 7 days daily. The class given is organism-based. The note with it: in vivo, 168 h. The method, boiled down:
as §2

For data set [9], the system named is Lewis lung carcinoma. As to the kind of experiment: Antiangiogenic activity against mouse LLC cells xenografted in C57BL/6 mouse assessed as pale appearance at 7.5 mg/kg administered as oral gavage for 7 days daily. The class given is functional, organism-based. The method, boiled down: as §2
Data set [10] relates to Lewis lung carcinoma. As to the kind of experiment: Antitumor activity against mouse LLC cells xenografted in C57BL/6 mouse assessed as tumor growth inhibition at 7.5 mg/kg administered as oral gavage for 7 days daily relative to vehicle-treated control. The class given is functional, organism-based. The method, boiled down: as §2
Data set [11] can be described thus: Antiproliferative activity against mouse LLC cells incubated for 48 hrs by PI-staining based flow cytometry. The class given is functional, cell-based. To be noted: Lewis lung carcinoma. The method in brief:
(§7)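 LLC cells kept in DMEM plus 10% heat-inactivated FBS and cultured 48 h with compound in medium plus 1% DMSO final. PI-negative viable cells counted by flow cytometry to give absolute counts.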
On the technique in general: In flow cytometry, cells or beads pass a laser one at a time.

The test system of data set [12] is NCI-H520. As to the kind of experiment: Antiproliferative activity against human NCI-H520 cells incubated for 72 hrs by PI-staining based flow cytometry. The class given is functional, cell-based. The note with it: NCI-H520, 72 h. The method in brief: (§8)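 H520 cells kept in RPMI plus 10% FBS and cultured 72 h with compound in medium plus 1% DMSO final. Viable PI-negative cells counted by flow cytometry, with absolute counts from the analyzer's counting function.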

Data set [13] can be described thus: Plasma concentration in C57BL/6 mouse at 7.5 mg/kg administered as single dose measured after 30 mins. The format is ADME, organism-based. The method in brief: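 Eight-week-old mice given 7.5 mg/kg orally, with blood drawn 30 min, 2 h and 8 h later. Plasma proteins precipitated with acetonitrile containing internal standard (1:2). Analyte quantified by HPLC–ESI-MS/MS against calibration curves in spiked blank mouse plasma (linear 1–500 nM, LOQ 1 nM). Extraction recovery 90–95%.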

Data set [14] in a line: Kinetic solubility in 3% DMSO solution in PBS up to 30 uM stirred for 5 mins by HPLC-MS/MS analysis. To be noted: buffer. The class given is physicochemical. The method, boiled down:
as §6

The nature of data set [15]: Kinetic solubility in DMEM buffer at 10 uM after 4 hrs in presence of EDTA by HPLC-MS/MS analysis. The format is physicochemical. To be noted: DMEM buffer with EDTA; read-out: Kinetic_solubility. The method, boiled down: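 10 μM (nominal) in DMEM plus 0.4% FBS with 2 mM EDTA and 1% DMSO final. Stirred 4 h (250 rpm, rt), then centrifuged. Supernatant diluted 1:100 in MeCN with internal standard and measured by HPLC–MS/MS. Mean of recovered concentration reported with ±.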

Data set [16] can be described thus: Kinetic solubility in DMEM buffer/1% DMSO assessed as recovered drug level at 3 uM after 4 hrs by HPLC-MS/MS analysis. The class given is physicochemical. The note with it: DMEM buffer with 1% DMSO; read-out: Drug recovery. The method, boiled down:
as §3

In data set [17] the test system is Lewis lung carcinoma. The data set is described as follows: Antiproliferative activity against mouse LLC cells at 0.3 to 10 uM incubated for 48 hrs by PI-staining based flow cytometry. The class given is functional, cell-based. The method in brief: as §7
Data set [18] has as its target T1, Fibroblast growth factor 2. The data set is described as follows: Inhibition of human recombinant FGF2 assessed as suppression of FGFR1 phosphorylation in mouse LLC cells at 100 uM incubated for 20 mins by Western blot analysis. The class given is cell-based. The method in brief: as §1
Data set [19] addresses T1, Fibroblast growth factor 2. The data set is described as follows: Inhibition of human recombinant FGF2 assessed as reduction in HSPG/FGF2/[…] interaction by measuring FGF2 mediated […]-CHO-flg-1A-luc cell to CHO-K1 cell adhesion at 100 uM incubated for 2 hrs by luciferase assay. The format is cell-based. The method in brief: as §5
Data set [20] is described as follows: Kinetic solubility in DMEM buffer/1% DMSO assessed as recovered drug level at 6 uM after 4 hrs by HPLC-MS/MS analysis. The format is physicochemical. To be noted: DMEM buffer with 1% DMSO; read-out: Drug recovery. The method, boiled down:
as §3

The target of data set [21] is T1, Fibroblast growth factor 2. As to the kind of experiment: Binding affinity to human recombinant FGF2 at 8 to 150 uM treated for 4 mins measured after 10 mins by surface plasmon resonance spectroscopic analysis. The method, boiled down: as §4
Data set [22] has as its system NCI-H520. The data set is described as follows: Antiproliferative activity against human NCI-H520 cells at 0.3 to 10 uM incubated for 72 hrs by PI-staining based flow cytometry. The format is functional, cell-based. The method in brief:
as §8

As a reminder, the pKa is the pH at which an ionisable group is half protonated. The Kd is a measure of binding affinity in units of concentration. For orientation: IC50 means the concentration needed to halve the response being measured.

Structures are written as SMILES. Converted amounts (≈) assume the structure as drawn. The source made the active and inactive calls. No cut-off for these calls is given here.

T1 sequence (P09038 143-288 limits assumed): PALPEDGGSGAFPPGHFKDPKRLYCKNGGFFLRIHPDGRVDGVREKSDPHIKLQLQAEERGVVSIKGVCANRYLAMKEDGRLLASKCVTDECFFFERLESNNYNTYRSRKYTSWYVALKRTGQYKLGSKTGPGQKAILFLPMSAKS

`C[C@]12CC[C@H]3[C@@H](CC=C4C[C@@H](O)CC[C@@]43C)[C@@H]1CC[C@@H]2[C@@H](O)CC(O)(C(F)(F)F)C(F)(F)F`: the inhibition result in [1] is “Active”. For the same compound, the Activity result with Mus musculus [2] is “Non-toxic”; in data set [5] it was “Dose-dependent effect”; with Mus musculus [8], “Non-toxic”. Besides, the pKa in data set [3] is 9.04. For the same compound, the solubility kinetic at 4 h, 10 µM in data set [4] stood at 10.7 µM (≈ 5.18 µg/mL). Besides, in [5], the Kd was 40 µM. The figures for the IC50 (in [6]; in data set [11]; with NCI-H520 [12]) were 10 µM, 2 µM and 4.1 µM, respectively. The Kinetic_solubility result is reported as “Insoluble” in [7] and “soluble” in [14]. Moreover, the outcome with Lewis lung carcinoma [9] was Active. Besides, the TGI entry in the data set with Lewis lung carcinoma [10] is “Active”. Moreover, the concentration at 0.5 h in data set [13] was 316 nM.
On to `C[C@]12CC[C@H]3[C@@H](CC=C4C[C@@H](O)CC[C@@]43C)[C@@H]1CC[C@@H]2C(O)CC(O)(C(F)(F)F)C(F)(F)F` (some centres undefined), for which the values for the IC50 (in [6]; in [11]; with NCI-H520 [12]) were 10 µM, 2 µM and 4.1 µM, respectively. For the same compound, the outcome with Lewis lung carcinoma [9] was Active.
Consider `C[C@]12CC[C@H]3[C@@H](CC=C4C[C@@H](O)CC[C@@]43C)[C@@H]1CC[C@@H]2[C@H](O)CC(O)(C(F)(F)F)C(F)(F)F`, for which the solubility kinetic at 4 h, 10 µM in [15] was 1.73 µM; in data set [4] it was 2.1 µM (≈ 1.02 µg/mL). Also, in data set [16], the solubility kinetic at 4 h, 3 µM came to 1.4 µM (≈ 0.678 µg/mL). Moreover, the result (in the data set on Lewis lung carcinoma [17]; in data set [21]; with NCI-H520 [22]) was inactive. Further, the inhibition result in data set [18] and in data set [19] was “inactive” throughout. The Activity entry in the data set with Mus musculus [2] and in the data set on Mus musculus [8] was “Non-toxic” each time. The pKa in [3] is 9.08. The solubility kinetic at 4 h, 6 µM in [20] is 1.7 µM (≈ 0.824 µg/mL). Moreover, in the data set on Lewis lung carcinoma [10], the TGI result is “inactive”. Besides, the concentration at 0.5 h in data set [13] turned out to be 128 nM. Also, the Kinetic_solubility result in [14] is listed as “Insoluble”.
